Laboratory results from ChEMBL document CHEMBL2380298, “Synthesis and antimicrobial activity of novel amphiphilic aromatic amino alcohols” (2013).

Tests used:
Format in all cases: functional
[1] = test system: Staphylococcus epidermidis; test: Antimicrobial activity against Staphylococcus epidermidis ATCC 12228 by broth dilution method; details: for MIC: Staphylococcus epidermidis, ATCC 12228
[2] = test system: Staphylococcus aureus; test: Antimicrobial activity against Staphylococcus aureus ATCC 29213 by broth dilution method; details: for MIC: Staphylococcus aureus, ATCC 29213
[3] = test system: Candida parapsilosis; test: Antimicrobial activity against Candida parapsilosis ATCC 90030 by broth dilution method; details: Lodderomyces parapsilosis
[4] = test system: Nakaseomyces glabratus; test: Antimicrobial activity against Candida glabrata ATCC 18804 by broth dilution method
[5] = test system: Candida tropicalis; test: Antimicrobial activity against Candida tropicalis ATCC 750 by broth dilution method
[6] = test system: Pseudomonas aeruginosa; test: Antimicrobial activity against Pseudomonas aeruginosa ATCC 27853 by broth dilution method
[7] = test system: Escherichia coli; test: Antimicrobial activity against Escherichia coli ATCC 11229 by broth dilution method; details: for MIC: Escherichia coli, ATCC 11229
[8] = test system: Staphylococcus aureus; test: Bactericidal activity against methicillin-resistant Staphylococcus aureus clinical isolate 264 after 24 hrs; details: isolate 264, 24 h
Method in brief: (§1)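 Bactericidal concentration: 0.1 ml from wells at the MIC dilution and the dilutions on either side was streaked onto tryptic soy agar and incubated 24 h. It was taken as the lowest drug concentration giving no growth (100% killing).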

[9] = test system: Staphylococcus aureus; test: Bactericidal activity against methicillin-resistant Staphylococcus aureus clinical isolate 260 after 24 hrs; details: isolate 260, 24 h; method in brief: as §1
[10] = test system: Staphylococcus aureus; test: Bactericidal activity against methicillin-resistant Staphylococcus aureus clinical isolate 259 after 24 hrs; details: isolate 259, 24 h; method in brief: as §1
[11] = test system: Staphylococcus aureus; test: Bactericidal activity against methicillin-resistant Staphylococcus aureus clinical isolate 257 after 24 hrs; details: isolate 257, 24 h; method in brief: as §1
[12] = test system: Staphylococcus aureus; test: Bactericidal activity against methicillin-resistant Staphylococcus aureus clinical isolate 255 after 24 hrs; details: isolate 255, 24 h; method in brief: as §1
[13] = test system: Staphylococcus aureus; test: Bactericidal activity against methicillin-resistant Staphylococcus aureus clinical isolate 238 after 24 hrs; details: isolate 238, 24 h; method in brief: as §1
[14] = test system: Staphylococcus aureus; test: Bactericidal activity against methicillin-resistant Staphylococcus aureus clinical isolate 237 after 24 hrs; details: isolate 237, 24 h; method in brief: as §1
[15] = test system: Staphylococcus aureus; test: Bactericidal activity against methicillin-resistant Staphylococcus aureus clinical isolate 236 after 24 hrs; details: isolate 236, 24 h; method in brief: as §1
[16] = test system: Staphylococcus aureus; test: Bactericidal activity against methicillin-resistant Staphylococcus aureus clinical isolate 235 after 24 hrs; details: isolate 235, 24 h; method in brief: as §1
[17] = test system: Staphylococcus aureus; test: Bactericidal activity against methicillin-resistant Staphylococcus aureus clinical isolate 232 after 24 hrs; details: isolate 232, 24 h; method in brief: as §1
[18] = test system: Staphylococcus aureus; test: Bactericidal activity against methicillin-resistant Staphylococcus aureus clinical isolate 231 after 24 hrs; details: isolate 231, 24 h; method in brief: as §1
[19] = test system: Staphylococcus aureus; test: Bactericidal activity against methicillin-resistant Staphylococcus aureus clinical isolate 225 after 24 hrs; details: isolate 225, 24 h; method in brief: as §1
[20] = test system: Staphylococcus aureus; test: Bactericidal activity against methicillin-resistant Staphylococcus aureus clinical isolate 218 after 24 hrs; details: isolate 218, 24 h; method in brief: as §1
[21] = test system: Staphylococcus aureus; test: Bactericidal activity against methicillin-resistant Staphylococcus aureus clinical isolate 212 after 24 hrs; details: isolate 212, 24 h; method in brief: as §1
[22] = test system: Escherichia coli; test: Bactericidal activity against Escherichia coli ATCC 11229 after 24 hrs; details: ATCC 11229, 24 h
Method in brief: (§2)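 MBC: after MIC determination, 0.1 ml from the MIC well and from two dilutions either side streaked on tryptic soy agar, incubated 24 h; MBC taken as lowest concentration giving no growth (100% kill).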

[23] = test system: Staphylococcus epidermidis; test: Bactericidal activity against Staphylococcus epidermidis ATCC 12228 after 24 hrs; details: ATCC 12228, 24 h; method in brief: as §2
[24] = test system: Staphylococcus aureus; test: Bactericidal activity against Staphylococcus aureus ATCC 29213 after 24 hrs; details: ATCC 29213, 24 h; method in brief: as §1
[25] = test system: Candida albicans; test: Antimicrobial activity against Candida albicans ATCC 22019 by broth dilution method
[26] = test system: Staphylococcus aureus; test: Antimicrobial activity against methicillin-resistant Staphylococcus aureus clinical isolate by broth dilution method
[27] = test system: Staphylococcus aureus; test: Antimicrobial activity against methicillin-resistant Staphylococcus aureus clinical isolate 264 by broth dilution method
[28] = test system: Staphylococcus aureus; test: Antimicrobial activity against methicillin-resistant Staphylococcus aureus clinical isolate 260 by broth dilution method
[29] = test system: Staphylococcus aureus; test: Antimicrobial activity against methicillin-resistant Staphylococcus aureus clinical isolate 257 by broth dilution method
[30] = test system: Staphylococcus aureus; test: Antimicrobial activity against methicillin-resistant Staphylococcus aureus clinical isolate 259 by broth dilution method
[31] = test system: Staphylococcus aureus; test: Antimicrobial activity against methicillin-resistant Staphylococcus aureus clinical isolate 238 by broth dilution method
[32] = test system: Staphylococcus aureus; test: Antimicrobial activity against methicillin-resistant Staphylococcus aureus clinical isolate 255 by broth dilution method
[33] = test system: Staphylococcus aureus; test: Antimicrobial activity against methicillin-resistant Staphylococcus aureus clinical isolate 237 by broth dilution method
[34] = test system: Staphylococcus aureus; test: Antimicrobial activity against methicillin-resistant Staphylococcus aureus clinical isolate 236 by broth dilution method
[35] = test system: Staphylococcus aureus; test: Antimicrobial activity against methicillin-resistant Staphylococcus aureus clinical isolate 235 by broth dilution method
[36] = test system: Staphylococcus aureus; test: Antimicrobial activity against methicillin-resistant Staphylococcus aureus clinical isolate 232 by broth dilution method
[37] = test system: Staphylococcus aureus; test: Antimicrobial activity against methicillin-resistant Staphylococcus aureus clinical isolate 227 by broth dilution method
[38] = test system: Staphylococcus aureus; test: Antimicrobial activity against methicillin-resistant Staphylococcus aureus clinical isolate 231 by broth dilution method
[39] = test system: Staphylococcus aureus; test: Antimicrobial activity against methicillin-resistant Staphylococcus aureus clinical isolate 225 by broth dilution method
[40] = test system: Staphylococcus aureus; test: Antimicrobial activity against methicillin-resistant Staphylococcus aureus clinical isolate 215 by broth dilution method
[41] = test system: Staphylococcus aureus; test: Antimicrobial activity against methicillin-resistant Staphylococcus aureus clinical isolate 218 by broth dilution method
[42] = test system: Staphylococcus aureus; test: Antimicrobial activity against methicillin-resistant Staphylococcus aureus clinical isolate 212 by broth dilution method
[43] = test system: Staphylococcus aureus; test: Antimicrobial activity against methicillin-resistant Staphylococcus aureus clinical isolate 207 by broth dilution method
[44] = test system: Staphylococcus aureus; test: Antimicrobial activity against methicillin-resistant Staphylococcus aureus clinical isolate 205 by broth dilution method
[45] = test system: Staphylococcus aureus; test: Antimicrobial activity against methicillin-resistant Staphylococcus aureus clinical isolate 195 by broth dilution method
[46] = test system: Staphylococcus aureus; test: Antimicrobial activity against methicillin-resistant Staphylococcus aureus clinical isolate 178 by broth dilution method
[47] = test system: Staphylococcus aureus; test: Antimicrobial activity against methicillin-resistant Staphylococcus aureus clinical isolate 176 by broth dilution method

CCCCOc1ccc(CNC(CO)(CO)CO)cc1.Cl
512 µg/mL: MIC [1] | MIC [4] | MIC [6]
2.49: -logMIC [2] | -logMIC [7]
> 512 µg/mL: MIC [3] | MIC [5]
1020 µg/mL: MIC [2] | MIC [7]
2.79: -logMIC [1]

CCCCCCOc1ccc(CNC(CO)(CO)CO)cc1.Cl
3.13: -logMIC [7]
3.43: -logMIC [1]
> 512 µg/mL: MIC [3] | MIC [5]
512 µg/mL: MIC [6]
256 µg/mL: MIC [4] | MIC [7]
3.45: -logMIC [2]
128 µg/mL: MIC [1] | MIC [2]

CCCCCCCCOc1ccc(CNC(CO)(CO)CO)cc1.Cl
> 256 µg/mL: MIC [6]
4 µg/mL: MIC [25]
4.37: -logMIC [1]
4.06: -logMIC [7]
16 µg/mL: MIC [1] | MBC [13] | MBC [14] | MBC [17] | MBC [18] | MIC50 ([26]; Staphylococcus aureus) | MIC [28] | MIC [31] | MIC [33] | MIC [34] | MIC [35] | MIC [36] | MIC [38] | MIC [40] | MIC [41] | MIC [44]
128 µg/mL: MBC [20] | MBC [21] | MBC [23] | MIC [39] | MIC [46]
8 µg/mL: MIC [2] | MBC [10] | MBC [11] | MBC [12] | MIC [4] | MIC [27] | MIC [29] | MIC [30] | MIC [32]
3.67: -logMIC [2]
32 µg/mL: MBC [9] | MBC [15] | MBC [16] | MBC [22] | MBC [24] | MIC [3] | MIC [5] | MIC [37] | MIC [42] | MIC [45] | MIC [47] | MIC [7]
4.287: -logMIC [26]
64 µg/mL: MBC [8] | MIC90 ([26]; Staphylococcus aureus) | MIC [43]
512 µg/mL: MBC [19]
